What is called IC50 is the concentration that gives 50% inhibition. Lower therefore signals greater potency.

Structures are written as SMILES.

Test [1] addresses Glycogen synthase kinase-3 alpha/beta (Sus scrofa). The test is described as follows: Inhibition of glycogen synthase kinase-3-alpha/beta (GSK-3-alpha/beta) in porcine brain relative to indirubin.
The target of test [2] is Cyclin-dependent kinase 5/CDK5 activator 1 (Homo sapiens, UniProt Q00535). Put plainly: Inhibitory activity against Cyclin-dependent kinase 5-p35nck5a. In kind it is protein-complex assay. Put shortly:
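Recombinant mammalian CDK5 and p25 (truncated p35 activator), each expressed in E. coli as a GST fusion, purified on glutathione-agarose and mixed in equal amounts. IC50 from dose-response curves.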

Test [3] concerns the target Glycogen synthase kinase-3 alpha/beta (Sus scrofa). The test is described as follows: Inhibitory activity against GSK-3-alpha/beta from porcine brain.
Test [4] addresses Cyclin-dependent kinase 1/cyclin B (Marthasterias glacialis). The test is described as follows: Inhibitory activity against cyclin dependent kinase 1-cyclinB from starfish (Marthasterias glacialis) oocytes.

Chain of Cyclin-dependent kinase 5/CDK5 activator 1 (Q00535 whole entry, the tested form may be a part): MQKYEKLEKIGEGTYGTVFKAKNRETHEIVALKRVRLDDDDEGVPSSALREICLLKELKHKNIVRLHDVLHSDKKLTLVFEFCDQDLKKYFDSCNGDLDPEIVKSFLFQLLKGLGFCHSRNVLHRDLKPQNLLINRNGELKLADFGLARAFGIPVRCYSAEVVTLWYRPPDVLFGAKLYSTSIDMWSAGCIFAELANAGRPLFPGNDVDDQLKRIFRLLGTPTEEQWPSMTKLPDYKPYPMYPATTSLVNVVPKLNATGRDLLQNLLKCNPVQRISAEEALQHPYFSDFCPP
Chain of Cyclin-dependent kinase 5/CDK5 activator 1 (Q15078 whole entry, further chain, the tested form may be a part): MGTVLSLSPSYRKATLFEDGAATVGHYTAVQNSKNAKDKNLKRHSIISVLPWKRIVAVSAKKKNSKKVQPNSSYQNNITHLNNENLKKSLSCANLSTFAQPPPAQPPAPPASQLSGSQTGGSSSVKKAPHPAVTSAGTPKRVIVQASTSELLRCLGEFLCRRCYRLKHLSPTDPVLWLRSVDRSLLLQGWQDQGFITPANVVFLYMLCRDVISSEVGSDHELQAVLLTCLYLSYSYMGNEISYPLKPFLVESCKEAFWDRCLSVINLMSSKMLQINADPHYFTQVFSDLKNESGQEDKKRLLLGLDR

Turning to `Cc1ccc2[nH]c(O)c(C3=Nc4ccccc4C3=O)c2c1`, the IC50 in test [1] was found to be 0.062 µM.

In the case of `CO/N=C1/C(c2c(O)[nH]c3ccccc23)=Nc2ccccc21`, it took 0.4 µM to reach half-maximal inhibition in test [2] (IC50).

For `O=C1C(c2c(O)[nH]c3cc(Br)ccc23)=Nc2cc(Br)ccc21`, the IC50 in test [2] is above 100 µM; in test [3], 4.5 µM; in test [4], above 100 µM.

On to `O=Nc1c(-c2c(O)[nH]c3cc(Br)c([N+](=O)[O-])cc23)[nH]c2ccccc12`, for which 0.15 µM corresponded to half-maximal inhibition in test [2] (IC50).

Take `O=C1C(c2c(O)[nH]c3cc(F)ccc23)=Nc2ccccc21`: in test [2], the half-maximal inhibitory concentration (IC50) stood at 1 µM.

For `O=Nc1c(-c2c(O)[nH]c3cc(Cl)ccc23)[nH]c2ccccc12`, the figures for the 50% inhibitory concentration (IC50) in test [2], in test [3] and in test [4] were 0.1 µM, 0.02 µM and 0.65 µM, respectively.

Turning to `Cn1c(O)c(-c2[nH]c3ccccc3c2N=O)c2ccc(Br)cc21`, the figures for the IC50 in test [2], in test [3] and in test [4] were above 100 µM, above 100 µM and 92 µM, respectively.

Take `Cc1cc2c(C3=Nc4ccccc4C3=O)c(O)[nH]c2cc1Br`: the IC50 in test [2] is 60 µM; in test [3] it was 0.025 µM; in test [4] it was 30 µM.

For the compound `O=C1C(c2c(O)[nH]c3ccc(Br)cc23)=Nc2ccccc21`, the half-maximal inhibitory concentration (IC50) in test [1] came out at 0.055 µM.

`O=C1C(c2c(O)[nH]c3ccccc23)=Nc2ccc(Br)cc21` returned an IC50 in test [1] of 0.35 µM.

Take `O=C1C(c2c(O)[nH]c3ccc([N+](=O)[O-])cc23)=Nc2ccccc21`: in test [1], the half-maximal inhibitory concentration (IC50) is 0.042 µM.

As for `CC(=O)O/N=C1/C(c2c(O)[nH]c3cc(Cl)ccc23)=Nc2ccccc21`, the figures for the IC50 in test [2], in test [3] and in test [4] were 0.2 µM, 0.017 µM and 30 µM, respectively.

As to `O=Nc1c(-c2c(O)[nH]c3cc(F)ccc23)[nH]c2ccccc12`, the figures for the IC50 in test [2], in test [3] and in test [4] were 0.15 µM, 0.13 µM and 0.32 µM, respectively.

Consider `O=C1C(c2c(O)[nH]c3cc(I)ccc23)=Nc2ccccc21`, for which the IC50 was 5.3 µM in test [2], 0.055 µM in test [3] and 1.6 µM in test [4].

In the case of `Cn1c(O)c(C2=Nc3ccccc3C2=O)c2ccc(Br)cc21`, the IC50 in test [2], in test [3] and in test [4] was above 100 µM in each case.

On to `C=Cc1ccc2c(C3=Nc4ccccc4C3=O)c(O)[nH]c2c1`, for which the IC50 in test [2] stood at 2.4 µM; in test [3] it was 0.24 µM; in test [4], 4.2 µM.

The compound `Cc1cc2c(-c3[nH]c4ccccc4c3N=O)c(O)[nH]c2cc1Br` came in with an IC50 in test [2] of 0.13 µM.

On to `O=C1C(c2c(O)[nH]c3cccc(Cl)c23)=Nc2ccccc21`, for which the IC50 was 10 µM in test [2], above 100 µM in test [3] and 10 µM in test [4].

Regarding `O=C1C(c2c(O)[nH]c3ccc(Br)cc23)=Nc2ccc(Br)cc21`, in test [1], the IC50 was found to be 0.25 µM.

`CC(=O)O/N=C1/C(c2c(O)[nH]c3ccccc23)=Nc2ccccc21`: in test [2], the midpoint of inhibition, the IC50, lay at 0.7 µM.

In test [2], `O=C1C(c2c(O)[nH]c3cc(Br)ccc23)=Nc2ccccc21` showed an IC50 of 53 µM.

The compound `O=Nc1c(-c2c(O)[nH]c3cc(I)ccc23)[nH]c2ccccc12` gave an IC50 in test [2] of 0.3 µM.

For the compound `CC(=O)O/N=C1/C(c2c(O)[nH]c3cc(F)ccc23)=Nc2ccccc21`, inhibition in test [2] was half-maximal at 0.3 µM (IC50).

Consider `CC(=O)O/N=C1/C(c2c(O)[nH]c3cc(I)ccc23)=Nc2ccccc21`, for which the figures for the IC50 in test [2], in test [3] and in test [4] were 1.3 µM, 0.013 µM and 2.2 µM, respectively.

For the compound `O=Nc1c(-c2c(O)[nH]c3ccccc23)[nH]c2cc(Br)ccc12`, the IC50 in test [4] came out at 3 µM.

Regarding `CO/N=C1/C(c2c(O)[nH]c3cc(Br)ccc23)=Nc2ccccc21`, the IC50 in test [2] was found to be 2.2 µM; in test [3], 0.03 µM; in test [4], 3.7 µM.

Regarding `Cn1c(O)c(-c2[nH]c3ccccc3c2N=O)c2ccccc21`, the IC50 is above 100 µM in test [2] and 73 µM in test [4].

In test [1], `O=C1C(c2c(O)[nH]c3ccc(Cl)cc23)=Nc2ccccc21` gave an IC50 of 0.05 µM.

Take `O=C1C(c2c(O)[nH]c3ccc(F)cc23)=Nc2ccccc21`: the IC50 in test [1] came out at 0.078 µM.

For `O=C1C(c2c(O)[nH]c3cc(Cl)c(Cl)cc23)=Nc2ccccc21`, the IC50 in test [2] turned out to be 60 µM; in test [3], 0.03 µM; in test [4], 45 µM.

As for `O=C1C(c2c(O)[nH]c3ccccc23)=Nc2cc(Br)ccc21`, the IC50 in test [2] is above 100 µM; in test [3], 22 µM; in test [4], above 100 µM.

On to `O=C1C(c2c(O)[nH]c3cc(Br)c([N+](=O)[O-])cc23)=Nc2ccccc21`, for which the IC50 in test [2] is above 100 µM; in test [3], 0.1 µM; in test [4], above 100 µM.

Turning to `C=Cc1ccc2c(C3=Nc4ccccc4/C3=N\OC(C)=O)c(O)[nH]c2c1`, the concentration for half-maximal inhibition (IC50) in test [2] was 0.4 µM; in test [3] it was 0.065 µM; in test [4], 1.6 µM.

For `O=C1C(c2c(O)[nH]c3cc(Cl)ccc23)=Nc2ccccc21`, the 50% inhibitory concentration (IC50) in test [2] was above 100 µM; in test [3], 0.14 µM; in test [4], above 100 µM.

Take `C=Cc1ccc2c(-c3[nH]c4ccccc4c3N=O)c(O)[nH]c2c1`: the results for the IC50 in test [2], in test [3] and in test [4] were 0.42 µM, 0.06 µM and 1.2 µM, respectively.

`CC(=O)O/N=C1/C(=C2/C(=O)Nc3cc(Br)c([N+](=O)[O-])cc32)Nc2ccccc21`: the IC50 stood at 31 µM in test [2], 0.006 µM in test [3] and 11 µM in test [4].

As for `CC(=O)O/N=C1/C(=C2/C(=O)Nc3cc(Br)c(C)cc32)Nc2ccccc21`, the IC50 stood at 30 µM in test [2], 0.007 µM in test [3] and 31 µM in test [4].

Consider `Cn1c(O)c(C2=Nc3ccccc3C2=O)c2ccccc21`, for which the IC50 in test [2] and in test [4] was above 100 µM in each case.

Regarding `O=Nc1c(-c2c(O)[nH]c3cc(Br)ccc23)[nH]c2cc(Br)ccc12`, the IC50 stood at 1.3 µM in test [2], 0.12 µM in test [3] and 17 µM in test [4].

Take `CC(=O)O/N=C1/C(=C2/C(=O)Nc3cc(Br)ccc32)Nc2ccccc21` [6-BROMOINDIRUBIN-3'-ACETOXIME]: the IC50 was 2.4 µM in test [2], 0.01 µM in test [3] and 63 µM in test [4].

In the case of `CC(=O)O/N=C1/C(=C2/C(=O)Nc3cc(Cl)c(Cl)cc32)Nc2ccccc21` [INDIRUBIN 1], the IC50 in test [2] turned out to be 0.1 µM; in test [3] it was 0.004 µM; in test [4], 30 µM.

Source of the values: ChEMBL document CHEMBL1148469, “Structural basis for the synthesis of indirubins as potent and selective inhibitors of glycogen synthase kinase-3 and cyclin-dependent kinases” (J Med Chem, 2004).
